The list is not random: actives were taken first. Their share in the collection is about 1.8%.
M4 PAM – human M4 muscarinic receptor positive allosteric modulators, primary screen, CHO-K1 cells, Fluo-8 calcium fluorescence; activation, % at 3 µM; CHO-K1 hM4/Gqi5, ACh EC20; 0% = ACh EC20, 100% = maximal ACh; 0.4% of 360,000 active; Muscarinic acetylcholine receptor M4 (Homo sapiens), P08173; AID 624126, 2012;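 active means activation above its plate's cutoff, the mean activation of sample wells plus 3 SD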
Target sequence (P08173 whole entry, looked up): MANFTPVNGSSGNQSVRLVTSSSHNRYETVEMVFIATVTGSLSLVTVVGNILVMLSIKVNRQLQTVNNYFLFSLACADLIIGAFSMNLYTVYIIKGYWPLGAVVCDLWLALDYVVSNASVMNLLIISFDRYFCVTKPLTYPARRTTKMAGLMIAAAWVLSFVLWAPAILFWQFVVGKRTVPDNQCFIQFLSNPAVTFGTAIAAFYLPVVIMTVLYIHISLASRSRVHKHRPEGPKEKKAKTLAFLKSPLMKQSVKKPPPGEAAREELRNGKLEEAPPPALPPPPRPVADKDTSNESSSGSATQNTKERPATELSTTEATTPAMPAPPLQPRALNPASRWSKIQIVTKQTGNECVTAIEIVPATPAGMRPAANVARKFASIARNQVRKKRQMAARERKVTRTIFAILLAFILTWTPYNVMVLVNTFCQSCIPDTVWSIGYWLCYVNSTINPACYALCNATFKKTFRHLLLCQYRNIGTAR
M4 antag – human M4 muscarinic receptor antagonists, primary screen, CHO cells, Fluo-8 calcium fluorescence; CHO-hM4 cells, ACh EC80; inhibition, % at 3 µM; 0.73% of 360,000 active; AID 624125, 2012;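 active means inhibition above its plate's cutoff, the mean inhibition of sample wells plus 3 SD, cut at about 27% in these data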;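 further: 0% = acetylcholine EC80 with DMSO and 100% = DMSO without agonist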
CHRM5 agonist – human M5 muscarinic receptor agonists, primary screen, CHO-K1 cells, Fluo-8 calcium fluorescence; CHO-K1 hM5 cells; 0% DMSO wells, 100% maximal acetylcholine response; activation, % at 3 µM; AID 624037, 2012; 0.19% of 360,000 active; Muscarinic acetylcholine receptor M5 (Homo sapiens), P08912;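 active means activation above the run's mean over test compounds plus 3 SD, cut at about 23% in these data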;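 further: signal is peak over basal fluorescence ratio across the kinetic read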
CHRM5 antagonist – human M5 muscarinic receptor antagonists, primary screen, CHO cells, Fluo-8 calcium fluorescence; 0.59% of 360,000 active; inhibition, % at 3 µM; CHO-hM5 cells, ACh EC80; AID 624040, 2012; Muscarinic acetylcholine receptor M5 (Homo sapiens), P08912;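 active means inhibition above a per-plate cutoff, the mean of that plate's test compounds plus 3 SD, cut at about 27% in these data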;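 further: 0% = acetylcholine EC80 with DMSO and 100% = DMSO without agonist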
M4 ag – human M4 muscarinic receptor agonists, primary screen, CHO-K1 cells, Fluo-8 calcium fluorescence; Muscarinic acetylcholine receptor M4 (Homo sapiens), P08173; 0.14% of 360,000 active; CHO-K1 hM4/Gqi5; vehicle 0%, full acetylcholine response 100%; activation, % at 3 µM;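 active means activation above the run mean over all test wells plus 3 SD, cut at about 32% in these data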;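 further: peak over basal fluorescence ratio per well then scaled between controls; 0% = DMSO wells and 100% = acetylcholine at EC100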
M5 PAM – human M5 muscarinic receptor positive allosteric modulators, primary screen, CHO-K1 cells, Fluo-8 calcium fluorescence | Muscarinic acetylcholine receptor M5 (Homo sapiens), P08912 | CHO-K1 hM5, ACh EC20 PAM; 0% = ACh EC20, 100% = ACh EC100 | activation, % at 3 µM | 0.3% of 360,000 active;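 active means activation above the run cutoff, the mean activation of all test compounds plus 3 SD, cut at about 18% in these data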
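Test system: CHO-K1 hM5 cells / Doses: single-point, 3 µM nominal / Times: Post-acetylcholine fluorescence recording 140 s / Technique: Fluo-8 calcium fluorescence / Measure: Max/basal fluorescence ratio as % of EC20–EC100 ACh window / Benchmarks: low control EC20 acetylcholine (0%), high control EC100 acetylcholine (100%) / Replicates: one well per compound, no replicates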
An asterisk follows results filed as active; ! = not confirmed by another sample.

SMILES	M4 PAM	M4 antag	CHRM5 agonist	CHRM5 antagonist	M4 ag	M5 PAM
CCOc1ccc2[nH]c(=O)c(CN(Cc3ccc(C)cc3)C(=O)N3CCCC3)cc2c1	-8	-5	-2	32*	0	-11
CCCCC(CC)CN=C(N)NC(N)=NCCCCCCN=C(N)NC(N)=NCC(CC)CCCC (configuration not stated)	-21	82*	-2	13	40*	-18
COc1ccc(S(=O)(=O)N2CC3CCCN3c3cc(C(F)(F)F)ccc32)cc1 (configuration not stated)	-2	2	-9	-2	0	-11
CCc1ccc(-c2csc(NC(=O)C3CC(=O)N(c4ccc5c(c4)OCCO5)C3)n2)cc1 (configuration not stated)	30*	-3	2	-1	5	-12
COC(=O)c1ccc(CN2CCN(C3CCCCC3)C(CCO)C2)cc1 (configuration not stated)	-50	60*	-21	-8	0	7
COc1cccc(C(=O)Nc2ccc3c(c2)OC[C@H](C)N(C(=O)C2CCCC2)C[C@@H](C)[C@@H](OC)CN(C)C3=O)c1	11	-24	0	-8	10	1
CCCOc1ccc2c(c1)C(=NN=C(N)N)c1cc(OCCC)ccc1-2	28*	-7	2	11	4	2
CCOc1ccc(N/C(N)=N/c2nc(C)cc(C)n2)cc1	-19	50*	16	39*	50*	-17
CS(=O)(=O)c1ccc(Nc2nc(C(N)Cc3ccc(Cl)cc3)cs2)cc1 (configuration not stated)	1	8	1	6	9	-1
CCOC(=O)c1c(-c2ccc(C)o2)csc1NC(=O)CSc1nnnn1-c1ccccc1	-8	30*	0	7	9	-5
COc1ccc(CC(N)c2csc(Nc3cccc(OC)n3)n2)cc1 (configuration not stated)	4	0	6	2	18	2
COc1ccccc1CNC(=O)C[C@H]1CC[C@@H]2[C@H](COC[C@H](O)CN2Cc2ccc3c(c2)OCO3)O1	-3	14	2	6	1	0
CCCCC(=O)N1CCN(c2nc3ccc(Cl)cc3s2)CC1	23*	2	0	5	15	-8
CC1CCCCN1C(=O)CSc1nnc(-c2ccco2)n1CC1CCCO1 (configuration not stated)	30*	9	2	0	2	0
CN1CCc2cccc3c2C1Cc1ccc(O)c(O)c1-3 (configuration not stated)	-8	5	36*	4	3	-7
COc1cc(CN2C[C@@H](CO)O[C@@H](n3cnc4c(NCC(C)C)ncnc43)C2)cc(OC)c1OC	17*	-11	2	17	2	2
Cc1nc(C)c(-c2csc(Nc3ccccn3)n2)s1	-2	-4	5	10	3	-5
O=C(c1ccoc1)N1CCN(c2cc(-c3cccnc3)nc3cc(-c4cccc(Cl)c4)nn23)CC1	1	8	0	-5	0	5
CCCS(=O)(=O)NC(=O)C1(C)CCN(C(=O)c2cccc(C)c2C)C1 (configuration not stated)	19*	-11	0	-6	1	-1
CCCS(=O)(=O)NC(=O)C1(C)CCCN(C(=O)c2ccccc2F)C1 (configuration not stated)	11	-14	0	3	0	-2
CC(=O)Nc1ccc(C=NNc2ccc(S(=O)(=O)Nc3ccccc3C(=O)O)cc2[N+](=O)[O-])cc1	4	-10	2	11	0	-8
CC(C)C[C@H]1CNC(=S)N1C[C@H]1CCCN1C[C@H](Cc1ccc(O)cc1)N1C[C@H](CC(C)C)N(CCc2ccccc2)C1=S	-9	0	-1	12	-1	-14
COc1ccccc1C(CNC(=O)c1cccc(S(=O)(=O)N2CCCc3ccccc32)c1)N(C)C (configuration not stated)	-14	26	-11	67*	4	-45
CCOc1ccc(CC(C(=O)NN)C(=O)NN)cc1CN(C)C	19*	-22	-1	-9	-1	3
O=C(N/N=C/c1ccc(O)cc1)c1ccc(COc2cc(Cl)ccc2Cl)o1	-9	20	35*	12	25	-6
SMILES	M4 PAM	M4 antag	CHRM5 agonist	CHRM5 antagonist	M4 ag	M5 PAM
O=C(CSC1=Nc2ccccc2C2CC=NN12)Nc1ccc2c(c1)OCO2 (configuration not stated)	-7	10	1	9	0	0
O=C(/C=C/c1ccccc1)NC(NC(=S)Nc1ccc(Cl)cc1Cl)C(Cl)(Cl)Cl (configuration not stated)	-24	9	1	34*	11	-19
COC(=O)CCCC1=CC2=CC(=O)C(C)(OC(=O)c3cccs3)C(=O)C2=CN1c1ccc(OC)cc1 (configuration not stated)	4	27*	-1	4	1	8
Cc1ccc(S(=O)(=O)N(C)C[C@H]2Oc3ncc(-c4ccccc4)cc3C(=O)N([C@@H](C)CO)C[C@@H]2C)cc1	-4	0	-2	7	1	-4
C=CCN(CC=C)S(=O)(=O)c1ccc(C(=O)Nc2nnc(CSC)o2)cc1	-1	9	6	5	0	-4
Cc1sc2ncnc(NCc3ccccc3)c2c1C	-6	21	2	29*	9	-16
O=C(O)CSCC(=O)N1N=C2/C(=C/c3ccccc3)CCCC2C1c1ccccc1 (configuration not stated)	16*	-40	-2	1	1	1
COc1ccc(C(=O)Nc2cc(OC)c(NC(=O)Nc3ccccc3)cc2OC)cc1	0	-15	0	-2	3	0
Cc1ccccc1NC(=O)Nc1nc(C(N)C2CCCCC2)cs1 (configuration not stated)	5	-2	3	1	9	4
CC(=O)Nc1ccc(NC(=O)Nc2cccc(Cl)c2)cc1	-2	-3	3	4	3	-5
Cc1ccc(S(=O)(=O)N(C)c2ccc(C(=O)NCC(c3ccccc3)N3CCCC3)cc2)cc1 (configuration not stated)	-3	-5	-3	4	4	-8
CC(C)C1CC(CCN)(c2ccccc2)CCO1 (configuration not stated)	-13	48*	-12	7	1	2
CCOC(=O)N1CCC(N2CCN(CCC(C)C)C(CCO)C2)CC1 (configuration not stated)	-17	63*	-10	-3	1	-3
CCCNC(=O)CN(c1ccccc1)S(=O)(=O)c1ccc(OC)c(OC)c1	7	-13	-1	-12	3	7

From PubChem BioAssay
